Laboratory results taken from ChEMBL document CHEMBL2424622, “Development of amino-pyrimidine inhibitors of c-Jun N-terminal kinase (JNK): kinase profiling guided optimization of a 1,2,3-benzotriazole lead” (Bioorg Med Chem Lett, 2013).

Assays:
[1] = molecular target: T1, Serine/threonine-protein kinase STK11 (Homo sapiens) (UniProt Q15831); experiment: Competitive binding affinity to LKB1 (unknown origin) at 10 uM in presence of ATP relative to control
T1 sequence (whole entry): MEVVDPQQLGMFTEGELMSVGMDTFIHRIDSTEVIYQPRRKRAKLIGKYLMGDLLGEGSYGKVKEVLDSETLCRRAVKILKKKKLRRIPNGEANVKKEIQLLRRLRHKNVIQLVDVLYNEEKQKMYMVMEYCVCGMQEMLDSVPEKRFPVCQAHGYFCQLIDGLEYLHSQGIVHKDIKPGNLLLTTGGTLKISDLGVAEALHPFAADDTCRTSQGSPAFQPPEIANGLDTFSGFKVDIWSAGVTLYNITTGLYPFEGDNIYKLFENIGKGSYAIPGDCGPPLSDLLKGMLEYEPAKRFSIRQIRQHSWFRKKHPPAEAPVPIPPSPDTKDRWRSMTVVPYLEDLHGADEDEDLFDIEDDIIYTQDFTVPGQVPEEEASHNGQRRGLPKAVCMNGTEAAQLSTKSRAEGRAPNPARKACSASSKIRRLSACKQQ
Procedure, shortened: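 In vitro ATP-site competition binding assay, part of profiling against a diverse panel of 128 kinases. Each compound was tested at a single concentration of 10 µM. Kinome selectivity was summarized as S15 selectivity scores.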

[2] = molecular target: Serine/threonine-protein kinase pim-3 (Homo sapiens) (UniProt Q86V86); experiment: Competitive binding affinity to PIM3 (unknown origin) at 10 uM in presence of ATP relative to control
[3] = tested on: T2, Receptor-type tyrosine-protein kinase FLT3 (Homo sapiens), P36888 [D835Y]; experiment: Competitive binding affinity to FLT3 D835Y mutant (unknown origin) at 10 uM in presence of ATP relative to control
T2 sequence (whole entry): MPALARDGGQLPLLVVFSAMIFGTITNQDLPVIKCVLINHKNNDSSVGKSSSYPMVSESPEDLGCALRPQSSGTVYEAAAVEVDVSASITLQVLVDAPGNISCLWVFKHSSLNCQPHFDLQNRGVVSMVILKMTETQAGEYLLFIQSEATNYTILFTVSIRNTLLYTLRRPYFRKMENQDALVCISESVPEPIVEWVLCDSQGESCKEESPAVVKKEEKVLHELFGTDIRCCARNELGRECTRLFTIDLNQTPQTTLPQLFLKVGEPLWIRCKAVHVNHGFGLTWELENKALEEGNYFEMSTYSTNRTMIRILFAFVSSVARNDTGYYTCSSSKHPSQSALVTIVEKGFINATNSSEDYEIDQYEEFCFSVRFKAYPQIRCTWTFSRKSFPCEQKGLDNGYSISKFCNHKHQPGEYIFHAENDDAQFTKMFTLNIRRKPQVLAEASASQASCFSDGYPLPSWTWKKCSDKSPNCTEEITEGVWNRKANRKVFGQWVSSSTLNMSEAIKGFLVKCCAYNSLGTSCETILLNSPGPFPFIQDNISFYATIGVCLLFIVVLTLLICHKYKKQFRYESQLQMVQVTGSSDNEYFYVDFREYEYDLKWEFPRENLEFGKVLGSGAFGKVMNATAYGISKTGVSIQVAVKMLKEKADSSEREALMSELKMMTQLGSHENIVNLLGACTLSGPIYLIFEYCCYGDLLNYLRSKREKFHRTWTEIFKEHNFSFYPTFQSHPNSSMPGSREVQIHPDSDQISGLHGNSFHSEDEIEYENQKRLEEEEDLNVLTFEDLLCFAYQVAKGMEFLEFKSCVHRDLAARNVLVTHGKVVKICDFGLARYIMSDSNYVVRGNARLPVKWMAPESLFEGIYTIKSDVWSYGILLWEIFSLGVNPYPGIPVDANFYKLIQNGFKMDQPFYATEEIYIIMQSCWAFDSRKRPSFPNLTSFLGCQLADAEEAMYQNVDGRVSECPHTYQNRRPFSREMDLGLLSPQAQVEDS

[4] = molecular target: T3, Serine/threonine-protein kinase NLK (Homo sapiens) (UniProt Q9UBE8); experiment: Competitive binding affinity to NLK (unknown origin) at 10 uM in presence of ATP relative to control
T3 sequence (whole entry): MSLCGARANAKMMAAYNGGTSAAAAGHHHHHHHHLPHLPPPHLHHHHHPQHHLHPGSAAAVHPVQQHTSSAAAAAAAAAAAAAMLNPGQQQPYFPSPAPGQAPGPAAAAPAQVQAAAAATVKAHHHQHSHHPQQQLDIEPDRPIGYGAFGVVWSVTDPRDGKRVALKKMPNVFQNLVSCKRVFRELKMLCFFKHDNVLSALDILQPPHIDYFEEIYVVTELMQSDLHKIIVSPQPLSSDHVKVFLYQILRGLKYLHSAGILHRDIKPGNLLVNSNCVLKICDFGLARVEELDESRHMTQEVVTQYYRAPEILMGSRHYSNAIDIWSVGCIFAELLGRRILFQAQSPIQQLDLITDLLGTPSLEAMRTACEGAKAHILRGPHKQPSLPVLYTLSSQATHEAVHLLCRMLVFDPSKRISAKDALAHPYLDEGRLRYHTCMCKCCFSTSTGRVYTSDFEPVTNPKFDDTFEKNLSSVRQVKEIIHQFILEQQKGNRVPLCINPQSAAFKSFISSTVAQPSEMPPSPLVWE

[5] = molecular target: Myosin light chain kinase, smooth muscle (Homo sapiens) (UniProt Q15746); experiment: Competitive binding affinity to MLCK (unknown origin) at 10 uM in presence of ATP relative to control
Myosin light chain kinase, smooth muscle (Homo sapiens), sequence (Q15746 whole entry, canonical isoform): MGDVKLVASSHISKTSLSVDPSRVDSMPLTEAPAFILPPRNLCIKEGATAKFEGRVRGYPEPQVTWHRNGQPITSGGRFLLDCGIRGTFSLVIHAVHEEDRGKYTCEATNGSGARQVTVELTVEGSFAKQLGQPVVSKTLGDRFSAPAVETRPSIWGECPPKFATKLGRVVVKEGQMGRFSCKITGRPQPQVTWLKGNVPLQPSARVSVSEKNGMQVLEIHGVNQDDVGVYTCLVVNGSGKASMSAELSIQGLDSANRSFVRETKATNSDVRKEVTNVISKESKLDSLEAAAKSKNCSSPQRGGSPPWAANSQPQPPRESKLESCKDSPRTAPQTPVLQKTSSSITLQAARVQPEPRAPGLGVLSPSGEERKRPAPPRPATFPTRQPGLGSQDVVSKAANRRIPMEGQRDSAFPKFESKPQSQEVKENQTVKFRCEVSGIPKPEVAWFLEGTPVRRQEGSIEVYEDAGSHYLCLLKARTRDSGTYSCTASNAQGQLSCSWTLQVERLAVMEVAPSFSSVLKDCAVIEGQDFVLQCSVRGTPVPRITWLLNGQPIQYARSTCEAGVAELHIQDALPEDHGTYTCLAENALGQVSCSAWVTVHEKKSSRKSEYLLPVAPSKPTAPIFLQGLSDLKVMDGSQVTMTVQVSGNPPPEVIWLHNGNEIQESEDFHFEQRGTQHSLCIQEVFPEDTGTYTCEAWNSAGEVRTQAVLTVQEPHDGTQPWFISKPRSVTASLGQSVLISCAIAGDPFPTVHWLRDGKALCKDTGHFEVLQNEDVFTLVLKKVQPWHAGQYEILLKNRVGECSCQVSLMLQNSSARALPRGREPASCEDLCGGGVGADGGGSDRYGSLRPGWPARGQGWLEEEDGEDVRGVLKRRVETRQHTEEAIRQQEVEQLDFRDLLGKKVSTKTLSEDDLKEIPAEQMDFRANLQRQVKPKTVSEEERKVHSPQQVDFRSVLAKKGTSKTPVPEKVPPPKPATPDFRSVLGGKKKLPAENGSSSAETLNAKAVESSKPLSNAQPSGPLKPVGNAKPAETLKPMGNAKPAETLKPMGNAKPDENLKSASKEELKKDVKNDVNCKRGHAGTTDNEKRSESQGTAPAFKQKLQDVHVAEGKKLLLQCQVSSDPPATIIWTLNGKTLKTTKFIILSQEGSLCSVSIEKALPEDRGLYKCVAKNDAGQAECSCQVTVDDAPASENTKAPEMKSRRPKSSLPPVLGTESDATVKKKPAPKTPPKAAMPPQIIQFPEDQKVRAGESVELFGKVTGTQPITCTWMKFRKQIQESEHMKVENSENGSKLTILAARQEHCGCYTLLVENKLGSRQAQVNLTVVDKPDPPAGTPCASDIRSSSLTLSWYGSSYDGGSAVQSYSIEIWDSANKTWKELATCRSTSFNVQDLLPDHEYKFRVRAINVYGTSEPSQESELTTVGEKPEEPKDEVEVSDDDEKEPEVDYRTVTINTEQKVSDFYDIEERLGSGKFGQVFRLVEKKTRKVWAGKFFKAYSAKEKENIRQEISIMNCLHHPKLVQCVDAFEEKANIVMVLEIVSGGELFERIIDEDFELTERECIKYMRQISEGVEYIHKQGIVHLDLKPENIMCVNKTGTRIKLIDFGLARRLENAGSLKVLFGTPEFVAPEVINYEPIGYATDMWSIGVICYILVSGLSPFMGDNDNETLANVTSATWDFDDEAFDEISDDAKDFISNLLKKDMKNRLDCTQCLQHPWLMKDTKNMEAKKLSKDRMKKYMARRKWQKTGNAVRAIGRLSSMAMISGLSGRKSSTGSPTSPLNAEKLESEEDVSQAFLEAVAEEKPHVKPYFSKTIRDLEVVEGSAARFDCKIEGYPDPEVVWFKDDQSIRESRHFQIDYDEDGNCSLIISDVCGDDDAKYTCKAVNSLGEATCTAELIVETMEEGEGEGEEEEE

[6] = molecular target: Casein kinase I isoform delta (Homo sapiens) (UniProt P48730); experiment: Competitive binding affinity to CSNK1D (unknown origin) at 10 uM in presence of ATP relative to control
Casein kinase I isoform delta (Homo sapiens), sequence (P48730 whole entry, looked up, canonical isoform): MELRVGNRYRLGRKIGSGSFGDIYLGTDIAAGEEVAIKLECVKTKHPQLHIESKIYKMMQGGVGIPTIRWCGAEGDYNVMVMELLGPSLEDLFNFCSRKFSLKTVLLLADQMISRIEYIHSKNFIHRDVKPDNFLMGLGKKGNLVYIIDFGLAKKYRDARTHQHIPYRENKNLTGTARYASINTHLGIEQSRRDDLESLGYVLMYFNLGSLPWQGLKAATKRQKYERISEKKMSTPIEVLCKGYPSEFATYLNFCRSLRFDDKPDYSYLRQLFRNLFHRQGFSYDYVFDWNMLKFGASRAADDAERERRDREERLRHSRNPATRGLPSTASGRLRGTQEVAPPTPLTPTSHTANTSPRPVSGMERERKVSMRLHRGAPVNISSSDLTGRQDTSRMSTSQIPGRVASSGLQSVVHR

[7] = molecular target: Mitogen-activated protein kinase kinase kinase kinase 1 (Homo sapiens) (UniProt Q92918); experiment: Competitive binding affinity to MAP4K1 (unknown origin) at 10 uM in presence of ATP relative to control
Mitogen-activated protein kinase kinase kinase kinase 1 (Homo sapiens), sequence (Q92918 whole entry, looked up): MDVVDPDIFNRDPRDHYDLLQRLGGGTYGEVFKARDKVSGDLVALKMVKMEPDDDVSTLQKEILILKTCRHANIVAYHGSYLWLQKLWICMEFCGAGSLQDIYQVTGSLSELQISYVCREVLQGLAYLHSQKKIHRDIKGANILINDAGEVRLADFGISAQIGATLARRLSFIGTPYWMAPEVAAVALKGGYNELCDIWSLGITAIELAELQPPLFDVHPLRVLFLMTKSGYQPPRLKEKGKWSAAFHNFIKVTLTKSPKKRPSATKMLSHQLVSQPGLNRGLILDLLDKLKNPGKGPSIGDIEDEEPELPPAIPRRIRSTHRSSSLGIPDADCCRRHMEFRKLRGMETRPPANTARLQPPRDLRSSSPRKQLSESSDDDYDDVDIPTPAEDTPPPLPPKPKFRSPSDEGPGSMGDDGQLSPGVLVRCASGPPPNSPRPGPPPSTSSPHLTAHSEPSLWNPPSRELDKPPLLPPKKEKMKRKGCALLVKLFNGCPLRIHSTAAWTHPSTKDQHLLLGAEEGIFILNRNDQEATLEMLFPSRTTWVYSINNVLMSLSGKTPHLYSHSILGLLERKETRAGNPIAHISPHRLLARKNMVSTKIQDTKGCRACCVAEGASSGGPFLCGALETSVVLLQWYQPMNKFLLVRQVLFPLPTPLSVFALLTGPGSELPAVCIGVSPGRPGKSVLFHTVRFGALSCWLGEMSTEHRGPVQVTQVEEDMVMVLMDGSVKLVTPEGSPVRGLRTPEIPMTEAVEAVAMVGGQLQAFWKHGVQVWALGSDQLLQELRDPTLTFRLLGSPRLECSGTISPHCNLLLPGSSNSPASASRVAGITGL

[8] = molecular target: RAC-gamma serine/threonine-protein kinase (Homo sapiens) (UniProt Q9Y243); experiment: Competitive binding affinity to AKT3 (unknown origin) at 10 uM in presence of ATP relative to control
RAC-gamma serine/threonine-protein kinase (Homo sapiens), sequence (Q9Y243 whole entry): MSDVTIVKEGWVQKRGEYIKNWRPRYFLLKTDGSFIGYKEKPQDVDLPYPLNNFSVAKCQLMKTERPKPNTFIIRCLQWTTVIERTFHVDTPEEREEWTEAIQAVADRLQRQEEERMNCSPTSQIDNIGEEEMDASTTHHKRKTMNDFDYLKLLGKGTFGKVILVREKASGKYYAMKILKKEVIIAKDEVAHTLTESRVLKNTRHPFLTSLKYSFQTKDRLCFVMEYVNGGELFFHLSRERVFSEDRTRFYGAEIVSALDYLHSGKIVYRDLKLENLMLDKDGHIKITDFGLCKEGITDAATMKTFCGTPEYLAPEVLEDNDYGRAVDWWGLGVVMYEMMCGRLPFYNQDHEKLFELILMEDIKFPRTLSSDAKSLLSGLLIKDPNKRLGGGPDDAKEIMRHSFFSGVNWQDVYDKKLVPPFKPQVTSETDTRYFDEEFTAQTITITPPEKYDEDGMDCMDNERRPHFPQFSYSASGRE

inhibition [1] [%] | inhibition [2] [%] | inhibition [3] [%] | inhibition [4] [%] | inhibition [5] [%] | inhibition [6] [%] | inhibition [7] [%] | inhibition [8] [%] | SMILES
< 50 | 96 | 100 | < 50 | < 50 | 96 | < 50 | < 50 | O[C@H]1CC[C@H](Nc2nccc(-n3ncc4ccccc43)n2)CC1
< 50 | < 50 | < 50 | < 50 | 65 | 91 | < 50 | < 50 | O[C@H]1CC[C@H](Nc2nccc(-n3ccc4ccccc43)n2)CC1
75 | – | 100 | 90 | – | 100 | 97 | < 50 | O[C@H]1CC[C@H](Nc2nccc(-c3n[nH]c4ccccc34)n2)CC1
< 50 | 88 | 99 | < 50 | 88 | 100 | < 50 | < 50 | O[C@H]1CC[C@H](Nc2nccc(-n3nnc4ccccc43)n2)CC1
